Laboratory results as given in ChEMBL document CHEMBL3352664 (Bioorg Med Chem, 2014).
The source made the active and inactive calls. The rule behind the calls is not given here.

How the values were obtained:
Heme = assay: Binding affinity to heme assessed as inhibition of 1-oleoyl-rac-glycerol-induced beta-hematin polymerization by UV spectrophotometry
[1] = Binding affinity to hematin in 40% aqueous DMSO and 20 mM HEPES buffer at pH 7.5 at 25 degC
Plasmodium falciparum [2] = assay: Resistance index, ratio of IC50 for chloroquine-resistant Plasmodium falciparum K1 to IC50 for chloroquine-sensitive Plasmodium falciparum 3D7; type: functional
In short: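 Resistance index computed as IC50 (K1) / IC50 (3D7). Both IC50s come from the 72 h SYBR Green I fluorescence assay on P. falciparum-infected erythrocytes, run with two-fold serial dilutions in duplicate wells.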

Plasmodium falciparum [3] = assay: Antiplasmodial activity against chloroquine-sensitive Plasmodium falciparum 3D7 by Malaria SYBR Green I-nucleic acid staining based fluorescence assay; type: functional, organism-based
In short: (§1)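 SYBR Green I fluorescence assay (MSF). DMSO stock at 5 mg/mL, two-fold serial dilutions in RPMI-1640-FBS, tested in duplicate wells. Parasitized erythrocytes (0.8% parasitaemia, 1.0% cell suspension) incubated 72 h at 37 °C under 5% CO2. Lysis buffer with SYBR Green I added, 1 h at 37 °C. Fluorescence read at 485/530 nm.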

Plasmodium falciparum [4] = assay: Antiplasmodial activity against chloroquine-resistant Plasmodium falciparum K1 by Malaria SYBR Green I-nucleic acid staining based fluorescence assay; type: functional, organism-based; in short: as §1
[5] = Selectivity index, ratio of CC50 for african green monkey Vero cells to IC50 for chloroquine-sensitive Plasmodium falciparum; type: functional
Plasmodium yoelii [6] = assay: Antimalarial activity against chloroquine-resistant Plasmodium yoelii N-67infected in Swiss Albino mouse assessed as suppression of parasitemia at 100 mg/kg, po once daily for 7 days measured on day 4 post infection; type: functional
In short: (§2)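 P. yoelii N-67 (innately CQ-resistant) infection in Swiss albino mice (22 ± 2 g), 1 × 10^6 parasitized RBC on day 0. Groups of five dosed orally once daily from day 0, 100 mg/kg/day as aqueous suspension with a few drops of Tween 80. Parasitaemia read from thin blood smears every four days. % suppression uses the group mean vs untreated controls. Survival and cure (no parasitaemia) tracked to day 28.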

Plasmodium yoelii [7] = assay: Antimalarial activity against chloroquine-resistant Plasmodium yoelii N-67infected in Swiss Albino mouse assessed as mouse cured on day 28 at 100 mg/kg, po once daily for 7 days measured on day 4 post infection; type: functional, organism-based; set-up: dose 100 mg/kg; in short: as §2
Plasmodium yoelii [8] = assay: Antimalarial activity against chloroquine-resistant Plasmodium yoelii N-67infected in Swiss Albino mouse assessed as mouse survival on day 28 at 100 mg/kg, po once daily for 7 days measured on day 4 post infection; type: functional, organism-based; set-up: dose 100 mg/kg; in short: as §2
Plasmodium yoelii [9] = assay: Antimalarial activity against chloroquine-resistant Plasmodium yoelii N-67infected in Swiss Albino mouse assessed as mouse cured on day 28 at 100 mg/kg, po once daily for 4 days measured on day 4 post infection; type: functional, organism-based; set-up: dose 100 mg/kg; in short: as §2
Plasmodium yoelii [10] = assay: Antimalarial activity against chloroquine-resistant Plasmodium yoelii N-67infected in Swiss Albino mouse assessed as suppression of parasitemia at 100 mg/kg, po once daily for 4 days measured on day 4 post infection; type: functional; settings: N-67, 96 h; in short: as §2
Plasmodium yoelii [11] = assay: Antimalarial activity against chloroquine-resistant Plasmodium yoelii N-67infected in Swiss Albino mouse assessed as mouse survival on day 28 at 100 mg/kg, po once daily for 4 days measured on day 4 post infection; type: functional, organism-based; set-up: dose 100 mg/kg; in short: as §2
Plasmodium yoelii [12] = assay: Antimalarial activity against chloroquine-resistant Plasmodium yoelii N-67infected in Swiss Albino mouse assessed as mouse cured on day 28 at 20 mg/kg, po once daily for 4 days measured on day 4 post infection; type: functional, organism-based; set-up: dose 20 mg/kg
In short: (§3)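 Reference arm in the N-67 P. yoelii Swiss albino mouse model. 1 × 10^6 parasitized RBC given on day 0, five mice per group, oral dosing once daily. Parasitaemia from thin blood smears every four days; % suppression from the group mean vs untreated controls. Survival and cure (no parasitaemia) followed to day 28.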

Plasmodium yoelii [13] = assay: Antimalarial activity against chloroquine-resistant Plasmodium yoelii N-67infected in Swiss Albino mouse assessed as suppression of parasitemia at 20 mg/kg, po once daily for 4 days measured on day 4 post infection; type: functional; settings: N-67, 96 h; in short: as §3
Plasmodium yoelii [14] = assay: Antimalarial activity against chloroquine-resistant Plasmodium yoelii N-67infected in Swiss Albino mouse assessed as mouse survival on day 28 at 20 mg/kg, po once daily for 4 days measured on day 4 post infection; type: functional, organism-based; set-up: dose 20 mg/kg; in short: as §3

Structure (SMILES) | IC50 (Heme) [nM] | log K [1] | Ratio IC50 (Plasmodium falciparum [2]) | IC50 (Plasmodium falciparum [3]) [nM] | IC50 (Plasmodium falciparum [4]) [nM] | Selectivity Index [5] | inhibition in vivo at 100 mg/kg (Plasmodium yoelii [6]) [%] | Activity (Plasmodium yoelii [7]) | Activity (Plasmodium yoelii [8]) | Activity (Plasmodium yoelii [9]) | inhibition in vivo at 100 mg/kg (Plasmodium yoelii [10]) [%] | Activity (Plasmodium yoelii [11]) | Activity (Plasmodium yoelii [12]) | inhibition in vivo at 20 mg/kg (Plasmodium yoelii [13]) [%] | Activity (Plasmodium yoelii [14])
C[C@@H](CCCN1CCCC1)Nc1ccnc2cc(Cl)ccc12 | 180000 | 5.19 | 3.83 | 15.8 | 60.4 | 1469 | 100 | inactive |  |  |  |  |  |  | 
CCN(C)CCC[C@H](C)Nc1ccnc2cc(Cl)ccc12 | 150000 | 5.61 | 20.85 | 12.4 | 258 | 26389 |  |  |  |  |  |  |  |  | 
CCCCCCCCN(CCCCCCCC)CCC[C@H](C)Nc1ccnc2cc(Cl)ccc12 | 200000 | 5.58 | 0.084 | 94.8 | 7.95 | 103.94 | 14.5 | inactive | inactive |  |  |  |  |  | 
C[C@H](CCCN(C)C)Nc1ccnc2cc(Cl)ccc12 | 190000 | 5.77 | 33.74 | 6 | 202 | 28483 |  |  |  |  |  |  |  |  | 
CCN(CC)CCC[C@H](C)Nc1ccnc2cc(Cl)ccc12 |  |  |  |  |  |  | 100 | inactive |  |  |  |  |  |  | 
C[C@@H](CCCN1CCCCC1)Nc1ccnc2cc(Cl)ccc12 | 150000 | 5.4 | 8.09 | 14.9 | 121 | 20154 |  |  |  |  |  |  |  |  | 
C[C@@H](CCCN1CCN(C)CC1)Nc1ccnc2cc(Cl)ccc12 | 140000 | 4.73 | 1.53 | 14.2 | 21.8 | 14744 | 100 |  | Active |  |  |  |  |  | 
C[C@@H](CCCNC(C)(C)C)Nc1ccnc2cc(Cl)ccc12 | 150000 | 5.04 | >47.43 | 33 | > 1560 | 7100 |  |  |  |  |  |  |  |  | 
C[C@H](CCCN1CCN(C)CC1)Nc1ccnc2cc(Cl)ccc12 | 180000 | 5.53 | 15.2 | 6.92 | 105 | 18245 | 100 |  | Active |  |  |  |  |  | 
C[C@H](CCCN1CCOCC1)Nc1ccnc2cc(Cl)ccc12 | 150000 | 5.69 | 3.76 | 28.1 | 106 | 4186 |  |  |  |  |  |  |  |  | 
C[C@H](CCCN1CCCCC1)Nc1ccnc2cc(Cl)ccc12 | 130000 | 7.19 | 10.13 | 52.9 | 536 | 4257 |  |  |  |  |  |  |  |  | 
C[C@H](CCCNC(C)(C)C)Nc1ccnc2cc(Cl)ccc12 | 170000 | 5.71 | >335 | 4.66 | > 1560 | 24459 |  |  |  |  |  |  |  |  | 
C[C@@H](CCCN1CCOCC1)Nc1ccnc2cc(Cl)ccc12 | 190000 | 6 | 4.05 | 14 | 56.8 | 19256 |  |  |  | inactive | 99.6 | Active |  |  | 
CCN(CC)CCC[C@@H](C)Nc1ccnc2cc(Cl)ccc12 [(R)-CHLOROQUINE] |  |  |  |  |  |  | 100 | inactive |  |  |  |  |  |  | 
C[C@H](CCCN1CCCC1)Nc1ccnc2cc(Cl)ccc12 | 140000 | 6.02 | 12.23 | 10.2 | 125 | 14140 | 100 | inactive | inactive |  |  |  |  |  | 
CCN(C)CCC[C@@H](C)Nc1ccnc2cc(Cl)ccc12 | 140000 | 3.63 | 36.92 | 7.78 | 287 | 15838 |  |  |  |  |  |  |  |  | 
C[C@@H](CCCN(C)C)Nc1ccnc2cc(Cl)ccc12 | 150000 | 4.95 | 20.88 | 17.1 | 358 | 12483 |  |  |  |  |  |  |  |  | 
CCN(CC)CCCC(C)Nc1ccnc2cc(Cl)ccc12 (racemic) [CHLOROQUINE] |  |  |  |  |  |  |  |  |  |  |  |  | inactive | 99 | Active
CCCCCCCCN(CCCCCCCC)CCC[C@@H](C)Nc1ccnc2cc(Cl)ccc12 | 190000 | 5.02 | 1.6 | 78.6 | 126 | 44.28 | 9.5 | inactive | inactive |  |  |  |  |  | 
